≈ marks a conversion by molar mass, not a printed value.
The compounds below were run on HL-60 (assay: Cytotoxicity against human HL60 cells after 72 hrs by MTT assay). Conditions: HL-60, 72 h.
Format: functional, cell-based
In short: (§1)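 HL-60 (JCRB 0085) cells in RPMI 1640 with 10% FBS, L-glutamine, penicillin G and streptomycin, seeded at 4 × 10^4 cells/mL, preincubated 24 h at 37 °C in 5% CO2. Sample added in EtOH-H2O (1:1) to final 0.1-20 µg/mL; vehicle in controls. After 72 h, MTT 4 h, centrifuged, formazan dissolved in DMSO. Mean ± SEM of three experiments in triplicate.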

| SMILES | IC50 |
| --- | --- |
| CC1(C)CC[C@]2(C(=O)O)CC[C@]3(C)C(=CC[C@@H]4[C@@]5(C)CC[C@H](O[C@@H]6OC[C@H](O)[C@H](O)[C@H]6O[C@@H]6O[C@H](CO)[C@@H](O)[C@H](O)[C@H]6O)C(C)(C)[C@@H]5CC[C@]43C)[C@@H]2C1 | 10.8 µg/mL (≈ 14.4 µM) |
| CC1(C)CC[C@]2(C(=O)O)[C@H](O)C[C@]3(C)C(=CC[C@@H]4[C@@]5(C)CC[C@H](O[C@@H]6OC[C@H](O)[C@H](O)[C@H]6O)C(C)(C)[C@@H]5CC[C@]43C)[C@@H]2C1 | 5.6 µg/mL (≈ 9.26 µM) |
| CC1(C)CC[C@]2(C(=O)O)CC[C@]3(C)C(=CC[C@@H]4[C@@]5(C)CC[C@H](O[C@@H]6OC[C@H](O)[C@H](O)[C@H]6O)C(C)(C)[C@@H]5CC[C@]43C)[C@@H]2C1 | 3.4 µg/mL (≈ 5.77 µM) |
| CC1(C)CC[C@]2(C(=O)O)CC[C@]3(C)C(=CC[C@@H]4[C@@]5(C)CC[C@H](O[C@@H]6OC[C@H](O)[C@H](O)[C@H]6O)C(C)(CO)[C@@H]5CC[C@]43C)[C@@H]2C1 (stereo partly drawn) | 12.5 µg/mL (≈ 20.7 µM) |
| CC1(C)CC[C@]2(C(=O)O)CC[C@]3(C)C(=CC[C@@H]4[C@@]5(C)CC[C@H](O[C@@H]6OC[C@H](O)[C@H](O)[C@H]6O)[C@@](C)(C=O)[C@@H]5CC[C@]43C)[C@@H]2C1 | 4.8 µg/mL (≈ 7.96 µM) |
| CC1(C)CC[C@]2(C(=O)O)[C@H](O)C[C@]3(C)C(=CC[C@@H]4[C@@]5(C)CC[C@H](O[C@@H]6OC[C@H](O)[C@H](O)[C@H]6O[C@@H]6O[C@H](CO)[C@@H](O)[C@H](O)[C@H]6O)C(C)(C)[C@@H]5CC[C@]43C)[C@@H]2C1 | 11.8 µg/mL (≈ 15.4 µM) |
| COc1cc([C@@H]2c3cc4c(cc3[C@@H](O[C@@H]3O[C@@H]5CO[C@@H](C)O[C@H]5[C@H](O)[C@H]3O)[C@H]3COC(=O)[C@H]23)OCO4)cc(OC)c1O [ETOPOSIDE] | 0.26 µg/mL (≈ 0.442 µM) |
| CC1(C)CC[C@]2(C(=O)O)CC[C@]3(C)C(=CC[C@@H]4[C@@]5(C)CC[C@H](O[C@@H]6OC[C@H](O)[C@H](O)[C@H]6O[C@@H]6O[C@H](CO)[C@@H](O)[C@H](O)[C@H]6O)[C@@](C)(CO)[C@@H]5CC[C@]43C)[C@@H]2C1 | 15.9 µg/mL (≈ 20.7 µM) |

What follows are compounds tested on HL-60 (assay: Cytotoxicity against human HL60 cells up to 20 ug/ml after 72 hrs by MTT assay). Conditions: not given.
Format: functional, cell-based
In short: as §1

| SMILES | Activity |
| --- | --- |
| C[C@@H]1O[C@@H](O[C@H]2[C@H](O)[C@@H](O)[C@H](OC[C@H]3O[C@@H](OC(=O)[C@]45CCC(C)(C)C[C@H]4C4=CC[C@@H]6[C@@]7(C)CC[C@H](O[C@@H]8OC[C@H](O)[C@H](O)[C@H]8O)[C@@](C)(CO)[C@@H]7CC[C@@]6(C)[C@]4(C)C[C@H]5O)[C@H](O)[C@@H](O)[C@@H]3O)O[C@@H]2CO)[C@H](O)[C@H](O)[C@H]1O | Not toxic |
| CC1(C)CC[C@]2(C(=O)O[C@@H]3O[C@H](CO[C@@H]4O[C@H](CO)[C@@H](O)[C@H](O)[C@H]4O)[C@@H](O)[C@H](O)[C@H]3O)[C@H](O)C[C@]3(C)C(=CC[C@@H]4[C@@]5(C)CC[C@H](O[C@@H]6OC[C@H](O)[C@H](O)[C@H]6O)[C@@](C)(CO)[C@@H]5CC[C@]43C)[C@@H]2C1 | Not toxic |
| CC1(C)CC[C@@]2(C(=O)O)C(=C3C=C[C@@H]4[C@@]5(C)CC[C@H](O[C@@H]6OC[C@H](O)[C@H](O)[C@H]6O)[C@@](C)(CO)[C@@H]5CC[C@@]4(C)[C@]3(C)C[C@H]2O)C1 | Not toxic |
| C[C@@H]1O[C@@H](O[C@H]2[C@H](O)[C@@H](O)[C@H](OC[C@H]3O[C@@H](OC(=O)[C@]45CCC(C)(C)C[C@H]4C4=CC[C@@H]6[C@@]7(C)CC[C@H](O[C@@H]8OC[C@H](O)[C@H](O)[C@H]8O)[C@@](C)(CO)[C@@H]7CC[C@@]6(C)[C@]4(C)CC5)[C@H](O)[C@@H](O)[C@@H]3O)O[C@@H]2CO)[C@H](O)[C@H](O)[C@H]1O | Not toxic |
| C[C@H]1[C@@H]2C3CC[C@@H]4[C@@]5(C)CC[C@H](O[C@@H]6OC[C@H](O)[C@H](O)[C@H]6O[C@@H]6O[C@H](CO)[C@@H](O)[C@H](O)[C@H]6O)C(C)(C)[C@@H]5CC[C@@]4(C)[C@]3(C)CC[C@@]2(C(=O)O)CC[C@@]1(C)O (stereo partly drawn) | Not toxic |
| C[C@@H]1O[C@@H](O[C@H]2[C@H](O)[C@@H](O)[C@H](OC[C@H]3O[C@@H](OC(=O)[C@]45CCC(C)(C)C[C@H]4C4=CC[C@@H]6[C@@]7(C)CC[C@H](O)[C@@](C)(CO)[C@@H]7CC[C@@]6(C)[C@]4(C)CC5)[C@H](O)[C@@H](O)[C@@H]3O)O[C@@H]2CO)[C@H](O)[C@H](O)[C@H]1O | Not toxic |
| C[C@@H]1O[C@@H](O[C@H]2[C@H](O)[C@@H](O)[C@H](OC[C@H]3O[C@@H](OC(=O)[C@]45CCC(C)(C)C[C@H]4C4=CC[C@@H]6[C@@]7(C)CC[C@H](O[C@@H]8OC[C@H](O)[C@H](O)[C@H]8O[C@@H]8O[C@H](CO)[C@@H](O)[C@H](O)[C@H]8O)C(C)(C)[C@@H]7CC[C@@]6(C)[C@]4(C)CC5)[C@H](O)[C@@H](O)[C@@H]3O)O[C@@H]2CO)[C@H](O)[C@H](O)[C@H]1O | Not toxic |
| CC1(C)CC[C@]2(C(=O)O[C@@H]3O[C@H](CO)[C@@H](O)[C@H](O)[C@H]3O)[C@H](O)C[C@]3(C)C(=CC[C@@H]4[C@@]5(C)CC[C@H](O[C@@H]6OC[C@H](O)[C@H](O)[C@H]6O)[C@@](C)(CO)[C@@H]5CC[C@]43C)[C@@H]2C1 | Not toxic |
| CC1(C)CC[C@]2(C(=O)O)[C@H](O)C[C@]3(C)C(=CC[C@@H]4[C@@]5(C)CC[C@H](O[C@@H]6OC[C@H](O)[C@H](O)[C@H]6O[C@@H]6O[C@H](CO)[C@@H](O)[C@H](O)[C@H]6O)[C@@](C)(CO)[C@@H]5CC[C@]43C)[C@@H]2C1 | Not toxic |
| CC1(C)CC[C@]2(C(=O)O)[C@H](O)C[C@]3(C)C(=CC[C@@H]4[C@@]5(C)CC[C@H](O[C@@H]6OC[C@H](O)[C@H](O)[C@H]6O)[C@@](C)(C=O)[C@@H]5CC[C@]43C)[C@@H]2C1 | Not toxic |
| CC1(C)CC[C@]2(C(=O)O)[C@H](O)C[C@]3(C)C(=CC[C@@H]4[C@@]5(C)CC[C@H](O[C@@H]6OC[C@H](O)[C@H](O)[C@H]6O)[C@@](C)(CO)[C@@H]5CC[C@]43C)[C@@H]2C1 | Not toxic |
| CC1(C)CC[C@@]23CC[C@]4(C)[C@@](OC2=O)([C@@H]3C1)[C@H]1O[C@H]1[C@@H]1[C@@]2(C)CC[C@H](O[C@@H]3OC[C@H](O)[C@H](O)[C@H]3O[C@@H]3O[C@H](CO)[C@@H](O)[C@H](O)[C@H]3O)[C@@](C)(CO)[C@@H]2CC[C@]14C | Not toxic |
| C[C@H]1[C@@H]2[C@H]3CC[C@@H]4[C@@]5(C)CC[C@H](O[C@@H]6OC[C@H](O)[C@H](O)[C@H]6O[C@@H]6O[C@H](CO)[C@@H](O)[C@H](O)[C@H]6O)C(C)(C)[C@@H]5CC[C@@]4(C)[C@]3(C)CC[C@@]23CC[C@]1(C)OC3=O | Not toxic |
| C[C@@H]1O[C@@H](O[C@H]2[C@H](O)[C@@H](O)[C@H](OC[C@H]3O[C@@H](OC(=O)[C@]45CCC(C)(C)C[C@H]4C4=CC[C@@H]6[C@@]7(C)CC[C@H](O[C@@H]8OC[C@H](O)[C@H](O)[C@H]8O[C@@H]8O[C@H](CO)[C@@H](O)[C@H](O)[C@H]8O)[C@@](C)(CO)[C@@H]7CC[C@@]6(C)[C@]4(C)CC5)[C@H](O)[C@@H](O)[C@@H]3O)O[C@@H]2CO)[C@H](O)[C@H](O)[C@H]1O | Not toxic |
| CC1(C)CC[C@@]23C(=O)O[C@]4([C@@H]2C1)[C@H]1O[C@H]1[C@@H]1[C@@]2(C)CC[C@H](O[C@@H]5OC[C@H](O)[C@H](O)[C@H]5O)[C@@](C)(CO)[C@@H]2CC[C@@]1(C)[C@]4(C)C[C@H]3O | Not toxic |

— ChEMBL document CHEMBL1153025, “Triterpene glycosides from the underground parts of Caulophyllum thalictroides” (J Nat Prod, 2009)
